Compound activity deposited in PubChem by Sanford-Burnham Center for Chemical Genomics.
Only some compounds are listed: those with a hit (about 1.9% of all), similar ones and a draw of the others.
STEP block: STEP phosphatase inhibitors, primary screen, biochemical, fluorescence intensity, uHTS; Tyrosine-protein phosphatase non-receptor type 5 (Homo sapiens), P54829; recombinant STEP, OMFP fluorogenic substrate; inhibition, % at 20 µM; 360,000 compounds, 0.25% hits; AID 588621, 2011;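 active = inhibition at 20 µM, scaled per plate between control wells, above about 37%, limit read from the data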;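 note: 0% = DMSO with enzyme and substrate and 100% = substrate only without enzyme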
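Assay system: isolated STEP enzyme / Timing: 20 min at room temperature, dark / Doses: 20 µM, 1% DMSO / Technique: fluorescence intensity, excitation 480 nm, emission 540 nm / Reagent: fluorogenic phosphatase substrate OMFP at 25 µM final / Measure: percent inhibition scaled to no-enzyme and uninhibited-enzyme controls, plate-pattern corrected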
FAS TE block: FAS thioesterase domain inhibitors, primary screen, biochemical, fluorescence intensity, uHTS. recombinant FAS-TE, OMFH fluorogenic substrate, fluorescence endpoint. Fatty acid synthase (Homo sapiens), P49327. 360,000 compounds, 0.67% hits. inhibition, % at 15 µM;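 active = compounds whose normalised, plate-corrected inhibition of enzyme fluorescence in the single-dose primary screen is 50% or more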;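 note: 0% = DMSO with enzyme and 100% = substrate without enzyme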
LMPTP inh: LMPTP phosphatase inhibitors, primary screen, biochemical, fluorescence intensity, uHTS; recombinant LMPTP-A, OMFP fluorogenic substrate; AID 651560, 2012; inhibition, % at 20 µM; 360,000 compounds, 0.22% hits;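 active = compounds that cut the enzyme signal by at least half of the control window in the single-dose screen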;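 note: plate controls were DMSO wells with enzyme plus substrate for no effect and substrate without enzyme for full effect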
Target sequence (P24666 whole entry, looked up): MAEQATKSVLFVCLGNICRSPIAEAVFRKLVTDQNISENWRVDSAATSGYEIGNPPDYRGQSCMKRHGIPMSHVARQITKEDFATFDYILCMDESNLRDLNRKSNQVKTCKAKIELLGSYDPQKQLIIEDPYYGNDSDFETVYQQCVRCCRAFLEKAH
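Test system: LMPTP-A, protein tyrosine phosphatase of low molecular weight; Input: 0.625 nM enzyme; Incubation: 50 min dark incubation at room temperature; Signal: endpoint fluorescence intensity from OMFP dephosphorylation; Read-out basis: % inhibition versus control wells.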
SUMO1 PPI mod: modulators of SUMO1 protein-protein interactions, primary screen, biochemical, uHTS; 360,000 compounds, 0.33% hits; Small ubiquitin-related modifier 1 (Homo sapiens), P63165; inhibition, % at 20 µM; SUMO1 binding to a labelled peptide, TR-FRET, 1 h; in the data active = inhibition above about 37%
Target sequence (P63165 whole entry, looked up): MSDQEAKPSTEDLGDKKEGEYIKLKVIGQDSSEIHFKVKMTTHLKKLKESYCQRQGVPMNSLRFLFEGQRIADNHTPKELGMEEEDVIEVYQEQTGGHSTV
Scp1 inh: Scp-1 phosphatase inhibitors, primary screen, biochemical, colorimetric, uHTS | Carboxy-terminal domain RNA polymerase II polypeptide A small phosphatase 1 (Homo … | Recombinant Scp1, phosphopeptide, malachite green phosphate absorbance | inhibition, % at 20 µM | 340,000 compounds, 0.88% hits;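 active = inhibition above about 50% at 20 µM, limit read from the data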;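 note: plate controls were DMSO wells with enzyme for no effect and wells lacking enzyme for full effect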
Target sequence (Q9GZU7 76-261 limits assumed): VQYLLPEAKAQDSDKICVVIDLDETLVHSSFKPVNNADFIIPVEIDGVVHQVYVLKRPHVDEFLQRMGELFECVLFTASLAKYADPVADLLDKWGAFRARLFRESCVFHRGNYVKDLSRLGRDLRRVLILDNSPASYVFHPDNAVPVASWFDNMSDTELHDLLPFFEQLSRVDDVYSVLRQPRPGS
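Test system: SCP-1 phosphatase catalytic domain, residues 76-261 | Compound dosing: One concentration, 20 µM, with 1.0% DMSO | Schedule: 45 min room-temperature reaction, 5 min colour, 30 min stabiliser | Detection: Absorbance at 630 nm | Read-out basis: % inhibition of SCP-1 phosphate liberation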
FAS-TE conf: FAS thioesterase domain inhibitors, confirmation, biochemical, fluorescence intensity, single concentration. shares compounds with FAS TE block. recombinant FAS-TE, OMFH fluorogenic substrate. inhibition, % at 15 µM. 2,300 compounds, 45% hits;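 active = compounds inhibiting the enzyme by at least 50% at 15 µM in any one of the replicates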;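 note: 0% = enzyme with DMSO only and 100% = wells lacking enzyme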
Starred values were filed as active, the others as inactive; · = no result shown.

SMILES	STEP block	FAS TE block	LMPTP inh	SUMO1 PPI mod	Scp1 inh	FAS-TE conf
COc1ccc(/C=C2\SC(=S)N(CCC(=O)Nc3ccccc3C(=O)O)C2=O)cc1	2	6	1	-1	1	·
COc1cccc(CNC(=O)CSc2nnc3c(n2)[nH]c2ccc(C)cc23)c1	-2	-4	-1	-2	-1	·
O=C(CN1CCN(c2ncc(C(F)(F)F)cc2Cl)CC1)N1CCN(c2ncc(C(F)(F)F)cc2Cl)CC1	3	18	5	2	9	·
C[C@H]1CN([C@@H](C)CO)C(=O)c2cccc(NC(=O)Nc3ccc(C(F)(F)F)cc3)c2O[C@@H]1CN(C)S(=O)(=O)c1ccc(Cl)cc1	1	58*	4	1	-14	-1
Cc1ccc(S(=O)(=O)c2nnn(-c3cccc(F)c3)c2N)cc1	-6	4	0	-1	-1	·
Cc1ccc(S(=O)(=O)N(C)C[C@@H]2Oc3ccc(NC(=O)Nc4cccc5ccccc45)cc3C(=O)N([C@H](C)CO)C[C@H]2C)cc1	2	67*	3	-4	-7	7
COCCNC(=O)C1(C)CCCN(C(=O)c2cc(C)oc2C)C1 (configuration not stated)	-3	-10	-2	3	·	·
Cc1ccc2nc(SCC(=O)Nc3ccc(F)c([N+](=O)[O-])c3)[nH]c2c1	-3	62*	2	-24	1	68*
Cc1ccc(S(=O)(=O)N2CCN(c3ccnc4cc(Cl)ccc34)CC2)cc1	6	64*	8	5	4	1
Cc1csc(=O)n1CC(=O)OCC(=O)NC(C)c1ccc(F)cc1 (configuration not stated)	-1	-3	-1	2	10	·
Cc1ccc(-n2c(SCC(=O)c3c(N)n(C)c(=O)n(C)c3=O)nc3sc4c(c3c2=O)CCCC4)c(C)c1	1	52*	1	-2	-10	3
O=C1[C@H]2[C@@H](c3ccc(F)cc3)N3C(=O)N(c4cccc(Cl)c4)C(=O)[C@@]3(Cc3ccc(Cl)cc3)[C@H]2C(=O)N1C1CCCCC1	2	86*	2	-2	-11	19
O=C(Nc1ccc(OC(F)(F)F)cc1)Nc1cccc([N+](=O)[O-])c1	-2	73*	2	-13	-14	49*
CC(C)N1CCC(C)(C(=O)Nc2ccc(-n3cccc3)cc2)C1 (configuration not stated)	1	-9	0	1	·	·
O=C1C=C(c2ccc(Cl)c(C(F)(F)F)c2)C[C@@H](c2ccc3c(c2)OCO3)C1	3	75*	5	-4	1	58*
Cc1ccc(NC(=O)c2cc([N+](=O)[O-])ccc2N2CCCC2)cc1	-1	66*	2	-22	-13	42*
C[C@H](NC(=O)c1[nH]cnc1C(=O)Nc1ccc(Cl)cc1)c1ccccc1	-4	34	4	3	-10	·
Cc1ccc(NC(=O)NNC(=O)Cn2nc(-c3ccccc3)c(-c3ccccc3)c(C#N)c2=O)cc1	5	68*	1	-24	-9	58*
COc1ccccc1C(=O)Nc1nc(-c2ccc(S(=O)(=O)N3CCOCC3)cc2)cs1	-1	52*	2	-4	-16	23*
O=C1NC[C@H](CCCCN2CCN(Cc3ccccc3)C(=O)C2=O)N(Cc2ccccc2)C1=O	·	-8	-1	-2	·	·
Cc1nc(CC(=O)NNS(=O)(=O)c2ccc3ccccc3c2)cs1	-6	-12	2	1	-5	·
C=CCn1c(O)c(N=NC(=S)Nc2ccccc2C)c2cc(S(=O)(=O)N3CCOCC3)ccc21	1	64*	1	-17	-15	19
CCOc1ccc(CNC(=O)CS(=O)(=O)Cc2nc(-c3ccc(OC)cc3)oc2C)cc1	2	0	1	-9	-19	·
CC(C)NC(=O)N(C)C[C@H]1Oc2c(NC(=O)Nc3ccc(C(F)(F)F)cc3)cccc2C(=O)N([C@H](C)CO)C[C@@H]1C	-3	82*	0	1	-6	86*
O=C(O)CC1=C(Nc2ccccc2)C(=O)N(c2ccccc2)C1c1ccc(Br)cc1 (configuration not stated)	-1	3	1	0	-10	·
SMILES	STEP block	FAS TE block	LMPTP inh	SUMO1 PPI mod	Scp1 inh	FAS-TE conf
N#Cc1c(N)[nH]c(C(=O)c2ccccc2)c1-c1ccc(Cl)cc1	·	67*	4	1	·	60*
O=C(CN1CCN(S(=O)(=O)c2ccccc2)CC1)Nc1ccc(Cl)c([N+](=O)[O-])c1	-1	78*	3	-17	-6	18
CCCn1c(C)nc2c(c1=O)c1nc3ccccc3nc1n2CCC1=CCCCC1	3	6	1	-11	3	·
Cc1ccc(S(=O)(=O)c2nnn3c2nc(N2CCOCC2)c2ccccc23)cc1C	2	41	1	-40	1	·
O=C(Nc1nc(-c2ccccc2)cs1)c1ccccc1NS(=O)(=O)c1ccc(F)cc1	-3	44	3	20	-11	·
CCc1nc2c(OCC3CCCCC3)cccn2c1N(C)C(=O)c1ccc(C)cc1	3	17	3	6	·	·
CCOC(=O)c1ccc(N=Cc2cnc(N)nc2N)cc1	-1	-2	-1	-11	7	·
CCCCC[C@@H]1[C@H]2[C@H]3C(=O)N(c4ccccc4)C(=O)[C@H]3CC(=O)[C@H]2[C@H](c2ccccc2)N1S(=O)(=O)c1ccc(C)cc1	0	59*	0	2	·	20
COc1cc(S(=O)(=O)Nc2ccc(C)cc2)ccc1N=Cc1c(C)[nH]n(-c2ccccc2)c1=O	0	55*	4	7	-3	40
O=C(Oc1ccccc1C(=O)N1CCOCC1)c1ccc(Br)cc1	-4	-8	-1	-1	-5	·
O=C(Nc1ccc(F)cc1)C(c1ccccc1OC(F)(F)F)N1CCN(c2cccc(C(F)(F)F)n2)CC1 (configuration not stated)	·	·	2	-6	·	·
CC(C)OC(=O)/C(C#N)=C/c1ccc(-c2ccc(SC(F)F)cc2)o1	-2	61*	2	-2	-10	9
COc1ccc([N+](=O)[O-])cc1NC(=O)C(C)OC(=O)c1ccccc1C(=O)c1ccc(Cl)cc1 (configuration not stated)	-4	58*	1	-1	-17	31
COc1cccc(N(C(=O)CCl)C(C(=O)NCCc2ccccc2)c2cccs2)c1 (configuration not stated)	-2	48	0	-2	-4	·
